Broadly, the IC50 is the midpoint of a concentration-inhibition curve.

One experiment concerns the target T1, Histone deacetylase 8 (Homo sapiens, UniProt Q9BY41).
T1 sequence (Q9BY41 whole entry): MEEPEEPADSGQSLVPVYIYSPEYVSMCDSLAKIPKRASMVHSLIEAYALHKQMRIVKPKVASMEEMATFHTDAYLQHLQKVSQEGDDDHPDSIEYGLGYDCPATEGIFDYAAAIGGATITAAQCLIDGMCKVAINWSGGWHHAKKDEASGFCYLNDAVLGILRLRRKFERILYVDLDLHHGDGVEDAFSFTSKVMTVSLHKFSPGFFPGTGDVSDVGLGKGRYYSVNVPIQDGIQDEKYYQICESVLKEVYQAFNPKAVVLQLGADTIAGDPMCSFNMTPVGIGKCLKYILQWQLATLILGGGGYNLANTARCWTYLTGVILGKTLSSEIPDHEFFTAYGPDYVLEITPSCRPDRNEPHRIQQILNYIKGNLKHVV
Kind of experiment: Inhibition of recombinant HDAC8 (unknown origin) expressed in Escherichia coli BL21(DE3) after 60 mins using trichostatin A by label-free mass spectrometry-based SAMDI assay.

In experiment [1] the target is T2, Protein deacetylase HDAC6 (Homo sapiens, UniProt Q9UBN7).
T2 sequence (Q9UBN7 whole entry): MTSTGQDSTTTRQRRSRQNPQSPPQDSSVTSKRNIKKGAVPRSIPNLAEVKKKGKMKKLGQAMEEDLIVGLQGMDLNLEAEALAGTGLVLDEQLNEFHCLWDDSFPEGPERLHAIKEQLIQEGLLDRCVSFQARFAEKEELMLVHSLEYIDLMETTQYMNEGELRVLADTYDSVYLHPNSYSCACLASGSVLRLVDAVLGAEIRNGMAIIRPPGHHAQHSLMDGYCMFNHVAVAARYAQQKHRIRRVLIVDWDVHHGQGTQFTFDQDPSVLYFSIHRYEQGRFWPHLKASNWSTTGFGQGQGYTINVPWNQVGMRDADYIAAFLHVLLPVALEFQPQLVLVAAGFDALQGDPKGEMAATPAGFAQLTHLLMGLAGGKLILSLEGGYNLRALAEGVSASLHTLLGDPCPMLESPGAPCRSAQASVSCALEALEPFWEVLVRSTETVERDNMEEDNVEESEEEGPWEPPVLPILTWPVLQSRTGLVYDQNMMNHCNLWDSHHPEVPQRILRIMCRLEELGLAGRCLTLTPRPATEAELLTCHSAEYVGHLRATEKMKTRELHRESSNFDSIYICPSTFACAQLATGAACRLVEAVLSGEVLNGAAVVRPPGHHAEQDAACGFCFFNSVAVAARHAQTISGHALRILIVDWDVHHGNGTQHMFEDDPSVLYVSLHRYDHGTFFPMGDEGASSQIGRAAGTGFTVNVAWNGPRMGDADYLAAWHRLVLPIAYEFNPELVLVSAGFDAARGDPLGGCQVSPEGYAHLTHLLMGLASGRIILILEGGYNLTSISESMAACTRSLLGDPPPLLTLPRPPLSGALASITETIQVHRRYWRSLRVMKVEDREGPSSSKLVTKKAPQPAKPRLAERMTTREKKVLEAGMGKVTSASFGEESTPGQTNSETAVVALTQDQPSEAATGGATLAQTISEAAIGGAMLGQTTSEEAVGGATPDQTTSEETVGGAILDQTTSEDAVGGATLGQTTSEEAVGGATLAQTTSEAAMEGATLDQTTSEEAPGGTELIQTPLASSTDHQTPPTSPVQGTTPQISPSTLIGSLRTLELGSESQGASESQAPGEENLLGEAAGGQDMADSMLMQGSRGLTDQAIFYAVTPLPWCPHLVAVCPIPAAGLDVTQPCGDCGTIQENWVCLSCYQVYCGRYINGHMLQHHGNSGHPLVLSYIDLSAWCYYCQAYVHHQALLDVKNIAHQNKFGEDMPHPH
Description: Inhibition of recombinant HDAC6 (unknown origin) expressed in Escherichia coli BL21(DE3) after 60 mins using trichostatin A by label-free mass spectrometry-based SAMDI assay.

The target of a further experiment is Histone deacetylase 1 (Homo sapiens, UniProt Q13547). Description: Inhibition of recombinant HDAC1 (unknown origin) expressed in Escherichia coli BL21(DE3) after 60 mins using trichostatin A by label-free mass spectrometry-based SAMDI assay.
Histone deacetylase 1, sequence (Q13547 whole entry): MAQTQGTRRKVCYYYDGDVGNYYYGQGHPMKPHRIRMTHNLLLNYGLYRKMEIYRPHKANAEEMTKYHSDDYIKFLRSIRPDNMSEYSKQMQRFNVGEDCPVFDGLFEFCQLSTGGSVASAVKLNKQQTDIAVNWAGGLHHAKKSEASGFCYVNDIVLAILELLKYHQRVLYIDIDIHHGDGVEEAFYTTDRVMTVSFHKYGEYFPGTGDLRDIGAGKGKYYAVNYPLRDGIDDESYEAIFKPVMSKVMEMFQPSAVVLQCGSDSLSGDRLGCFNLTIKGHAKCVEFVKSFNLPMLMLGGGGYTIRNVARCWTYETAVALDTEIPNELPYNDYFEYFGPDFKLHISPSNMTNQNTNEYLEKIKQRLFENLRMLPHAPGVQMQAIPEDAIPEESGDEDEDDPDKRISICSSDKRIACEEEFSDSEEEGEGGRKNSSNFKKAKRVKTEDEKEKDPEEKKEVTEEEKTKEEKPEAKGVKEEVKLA
Another experiment relates to A549. Kind of experiment: Cytotoxicity against human A549 cells after 72 hrs by MTS assay. It counts as functional, cell-based. The settings on record: a549. The method in brief: (§1)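 Cells kept in DMEM with 10% FBS and 1% penicillin-streptomycin, seeded in 96-well plates for 24 h, then exposed to a range of drug concentrations for 72 h at 0.1% DMSO; viability read by MTS assay per manufacturer's protocol.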
(In general: Tetrazolium assays rely on reduction of a dye to a coloured formazan, in cell work by metabolically active cells.)

Another experiment concerns MCF7. Description: Cytotoxicity against human MCF7 cells after 72 hrs by MTS assay. The settings on record: mcf7. It counts as functional, cell-based. The essentials:
as §1

A value given as a limit tells only on which side of the number the result lay.

On to `CC[C@H]1OC(=O)[C@@H](C)[C@H](O[C@@H]2C[C@](C)(OC)[C@@](O)(CN(C)Cc3ccc(-c4cn(CC(=O)NO)nn4)cc3)[C@@H](C)O2)[C@H](C)[C@H](O[C@H]2O[C@@H](C)C[C@@H](N(C)C)[C@@H]2O)[C@@](C)(O)C[C@H](C)CN(C)[C@@H](C)[C@H](O)[C@@]1(C)O`, for which the IC50 is 4510 nM at Histone deacetylase 8, greater than 10000 nM in experiment [1] and greater than 10000 nM on Histone deacetylase 1.

For `CC[C@H]1OC(=O)[C@H](C)[C@@H](O[C@@H]2C[C@](C)(OC)[C@H](O)[C@@H](C)O2)[C@H](C)[C@@H](O[C@@H]2O[C@H](C)C[C@H](N(C)C)[C@H]2O)[C@@](C)(O)C[C@@H](C)CN(Cc2ccc(-c3cn(CCCC(=O)NO)nn3)cc2)[C@@H](C)[C@@H](O)[C@]1(C)O`, the concentration for half-maximal inhibition (IC50) at Histone deacetylase 8 is 2770 nM; in experiment [1] it was 620 nM; at Histone deacetylase 1, greater than 10000 nM.

As for `CC[C@H]1OC(=O)[C@H](C)C(=O)[C@H](C)[C@@H](O[C@@H]2O[C@H](C)C[C@H](N(C)Cc3ccccc3-c3cn(CCCCCCC(=O)NO)nn3)[C@H]2O)[C@@](C)(OC)C[C@@H](C)C2=NCCN3C(=O)O[C@@]1(C)[C@H]3[C@H]2C`, the IC50 is 2450 nM at Histone deacetylase 8; “Not Active” in the experiment on A549; 75.4 nM in experiment [1]; “Not Active” with MCF7; greater than 10000 nM on Histone deacetylase 1.

With `CC[C@@H]1OC(=O)[C@H](C)[C@@H](O[C@@H]2C[C@](C)(OC)[C@H](O)[C@@H](C)O2)[C@@H](C)[C@@H](O[C@@H]2O[C@H](C)C[C@H](N(C)Cc3cccc(-c4cn(CCCCCC(=O)NO)nn4)c3)[C@H]2O)[C@](C)(O)C[C@@H](C)CN(C)[C@H](C)[C@@H](O)[C@]1(C)O`, the IC50 at Histone deacetylase 8 was found to be 604 nM; in experiment [1], 43.8 nM; on Histone deacetylase 1, 109 nM.

For the molecule `CC[C@H]1OC(=O)[C@H](C)C(=O)[C@H](C)[C@@H](O[C@@H]2O[C@H](C)C[C@H](N(C)Cc3ccc(-c4cn(CC(=O)NO)nn4)cc3)[C@H]2O)[C@@](C)(OC)C[C@@H](C)C2=NCCN3C(=O)O[C@@]1(C)[C@H]3[C@H]2C`, the half-maximal inhibitory concentration (IC50) is 2850 nM at Histone deacetylase 8, greater than 10000 nM in experiment [1] and greater than 10000 nM on Histone deacetylase 1.

For `CC[C@H]1OC(=O)[C@H](C)[C@@H](O[C@@H]2C[C@](C)(OC)[C@H](O)[C@@H](C)O2)[C@H](C)[C@@H](O[C@@H]2O[C@H](C)C[C@H](N(C)C)[C@H]2O)[C@@](C)(O)C[C@@H](C)CN(Cc2ccc(-c3cn(CC(=O)NO)nn3)cc2)[C@@H](C)[C@@H](O)[C@]1(C)O`, the IC50 (at Histone deacetylase 8; in experiment [1]; on Histone deacetylase 1) was greater than 10000 nM in each case.

As for `CC[C@@H]1OC(=O)[C@H](C)[C@@H](O[C@H]2C[C@@](C)(OC)[C@](O)(CN(C)Cc3ccc(-c4cn(CCC(=O)NO)nn4)cc3)[C@H](C)O2)[C@@H](C)[C@@H](O[C@@H]2O[C@H](C)C[C@H](N(C)C)[C@H]2O)[C@](C)(O)C[C@@H](C)CN(C)[C@H](C)[C@@H](O)[C@]1(C)O`, the figures for the IC50 (on Histone deacetylase 8; in experiment [1]; on Histone deacetylase 1) were 2230 nM, 2030 nM and greater than 10000 nM, respectively.

Turning to `CC[C@@H]1OC(=O)[C@H](C)[C@@H](O[C@@H]2C[C@](C)(OC)[C@H](O)[C@@H](C)O2)[C@@H](C)[C@@H](O[C@@H]2O[C@H](C)C[C@H](N(C)Cc3ccccc3-c3cn(CCCCCC(=O)NO)nn3)[C@H]2O)[C@](C)(O)C[C@@H](C)CN(C)[C@H](C)[C@@H](O)[C@]1(C)O`, the values for the IC50 (on Histone deacetylase 8; in experiment [1]; on Histone deacetylase 1) were 4300 nM, 178 nM and 613 nM, respectively.

For the molecule `CC[C@H]1OC(=O)[C@H](C)C(=O)[C@H](C)[C@@H](O[C@@H]2O[C@H](C)C[C@H](N(C)Cc3ccc(-c4cn(CCCCC(=O)NO)nn4)cc3)[C@H]2O)[C@@](C)(OC)C[C@@H](C)C2=NCCN3C(=O)O[C@@]1(C)[C@H]3[C@H]2C`, the IC50 at Histone deacetylase 8 came out at 3210 nM; in experiment [1] it was 77.2 nM; at Histone deacetylase 1, 269 nM.

Consider `CC[C@H]1OC(=O)[C@H](C)[C@@H](O[C@@H]2C[C@](C)(OC)[C@H](O)[C@@H](C)O2)[C@@H](C)[C@@H](O[C@H]2O[C@@H](C)C[C@@H](N(C)Cc3ccc(-c4cn(CCCC(=O)NO)nn4)cc3)[C@@H]2O)[C@](C)(OC)C[C@@H](C)C(=O)[C@H](C)[C@H](O)[C@]1(C)O`, for which the concentration for half-maximal inhibition (IC50) is 986 nM on Histone deacetylase 8, 70.9 nM in experiment [1] and 9910 nM on Histone deacetylase 1.

Regarding `CC[C@@H]1OC(=O)[C@H](C)[C@@H](O[C@@H]2C[C@](C)(OC)[C@H](O)[C@@H](C)O2)[C@@H](C)[C@@H](O[C@@H]2O[C@H](C)C[C@H](N(C)Cc3ccccc3-c3cn(CCCCCCC(=O)NO)nn3)[C@H]2O)[C@](C)(O)C[C@@H](C)CN(C)[C@H](C)[C@@H](O)[C@]1(C)O`, the IC50 at Histone deacetylase 8 is 1280 nM; in the experiment with A549, “Not Active”; in experiment [1] it was 30.9 nM; with MCF7, “Not Active”; at Histone deacetylase 1, 923 nM.

On to `CC[C@@H]1OC(=O)[C@H](C)[C@@H](O[C@@H]2C[C@](C)(OC)[C@@](O)(CN(C)Cc3ccc(-c4cn(CCCC(=O)NO)nn4)cc3)[C@@H](C)O2)[C@@H](C)[C@@H](O[C@@H]2O[C@H](C)C[C@H](N(C)C)[C@H]2O)[C@](C)(O)C[C@@H](C)CN(C)[C@H](C)[C@@H](O)[C@]1(C)O`, for which the IC50 is 1180 nM at Histone deacetylase 8, 181 nM in experiment [1] and greater than 10000 nM on Histone deacetylase 1.

Turning to `CC[C@@H]1OC(=O)[C@@H](C)[C@H](O[C@H]2C[C@@](C)(OC)[C@@H](O)[C@H](C)O2)[C@@H](C)[C@H](O[C@H]2O[C@@H](C)C[C@@H](N(C)C)[C@@H]2O)[C@](C)(O)C[C@H](C)CN(Cc2ccc(-c3cn(CCCCC(=O)NO)nn3)cc2)[C@H](C)[C@H](O)[C@@]1(C)O`, the concentration for half-maximal inhibition (IC50) on Histone deacetylase 8 was greater than 10000 nM; in the experiment with A549 it was “Not Active”; in experiment [1], 24.5 nM; with MCF7, “Not Active”; at Histone deacetylase 1 it was 2550 nM.

As to `CC[C@H]1OC(=O)[C@@H](C)[C@H](O[C@H]2C[C@@](C)(OC)[C@@H](O)[C@H](C)O2)[C@H](C)[C@H](O[C@H]2O[C@@H](C)C[C@@H](N(C)Cc3ccc(-c4cn(CCC(=O)NO)nn4)cc3)[C@@H]2O)[C@@](C)(O)C[C@H](C)CN(C)[C@@H](C)[C@H](O)[C@@]1(C)O`, the values for the IC50 (on Histone deacetylase 8; in experiment [1]; at Histone deacetylase 1) were greater than 10000 nM, 2170 nM and greater than 10000 nM, respectively.

`CC[C@H]1OC(=O)[C@@H](C)[C@H](O[C@H]2C[C@@](C)(OC)[C@@H](O)[C@H](C)O2)[C@H](C)[C@H](O[C@H]2O[C@@H](C)C[C@@H](N(C)Cc3ccc(-c4cn(CCCC(=O)NO)nn4)cc3)[C@@H]2O)[C@@](C)(O)C[C@H](C)CN(C)[C@@H](C)[C@H](O)[C@@]1(C)O`: the IC50 at Histone deacetylase 8 was greater than 10000 nM; with A549, “Not Active”; in experiment [1], 106 nM; in the experiment on MCF7 it was “Not Active”; at Histone deacetylase 1 it was greater than 10000 nM.

With `CC[C@H]1OC(=O)[C@@H](C)[C@H](O[C@H]2C[C@@](C)(OC)[C@@H](O)[C@H](C)O2)[C@H](C)[C@H](O[C@H]2O[C@@H](C)C[C@@H](N(C)Cc3ccc(-c4cn(CC(=O)NO)nn4)cc3)[C@@H]2O)[C@@](C)(O)C[C@H](C)CN(C)[C@@H](C)[C@H](O)[C@@]1(C)O`, the values for the IC50 (on Histone deacetylase 8; in experiment [1]; at Histone deacetylase 1) were greater than 10000 nM, 5660 nM and greater than 10000 nM, respectively.
